# Screening data (PubChem BioAssay)
# Most compounds without a hit are left out; they make up all but 10% or so of the library.
# Lmaj promast = Leishmania major promastigote growth inhibition; Leishmania major promastigotes, resazurin fluorescence viability; actives 9% (n = 200,000); inhibition, % at 10 µM; in the data active = inhibition above about 50%;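 note: promastigotes grown with compound for 44 hours at 28 °C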
# PMI activator = activators of human phosphomannose isomerase; P34949; purified human PMI, coupled resazurin fluorescence, 20 min; active compounds read high; 1 = vehicle control, 0 substrate-free wells; activation factor at 20 µM; actives 0.005% (n = 190,000);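 active = activation factor of 2 or more at 20 µM, relative to plate controls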
# Target sequence (P34949 whole entry, looked up): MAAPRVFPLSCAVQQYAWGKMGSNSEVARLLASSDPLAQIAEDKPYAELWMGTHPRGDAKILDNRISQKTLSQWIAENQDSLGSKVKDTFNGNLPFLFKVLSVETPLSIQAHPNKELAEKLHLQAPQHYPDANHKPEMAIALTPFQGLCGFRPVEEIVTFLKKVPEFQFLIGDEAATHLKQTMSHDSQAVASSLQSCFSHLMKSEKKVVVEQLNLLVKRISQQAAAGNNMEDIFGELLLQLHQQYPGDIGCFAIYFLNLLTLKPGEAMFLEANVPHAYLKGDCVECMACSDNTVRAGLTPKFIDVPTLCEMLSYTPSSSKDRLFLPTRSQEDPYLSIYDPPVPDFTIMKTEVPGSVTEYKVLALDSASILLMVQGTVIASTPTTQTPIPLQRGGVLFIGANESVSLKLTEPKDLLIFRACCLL
# Diaph act CS = activates diaphorase or chemically reduces, flagging diaphorase assay artifacts; AID 1229; actives 0.005% (n = 190,000); activation factor at 20 µM; Diaphorase/resazurin coupled assay, resorufin fluorescence, 16 min; active compounds read high; 1 = vehicle wells, 0 = NADH-free wells;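 active = diaphorase activity raised at least twofold by the compound at 20 µM; inactive = activation factor below 2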
#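 Material: purified diaphorase enzyme from Clostridium kluyveri; Also added: 0.114 mM NADH and 0.1 mM resazurin, final amounts; Doses: single compound dose of 20 µM, 1% DMSO final; Times: 16 min enzyme reaction, ambient temperature; Detection: resorufin fluorescence, excitation 544 nm, emission 590 nm; Measure: increased resorufin signal from activators or reducing compounds.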
# WT yeast gro inh = growth inhibition of WT yeast, mitochondrial fusion screen; mitochondrial fusion phenotypic screen, WT strain; inhibition, % at 10 µM; actives 2.1% (n = 190,000); in the data active = inhibition above about 58%; tested in S. cerevisiae
# PMI act satM6P = activators of human phosphomannose isomerase at near-saturating mannose 6-phosphate. P34949. coupled PMI enzyme assay, resazurin fluorescence, 20 min; active compounds read high; 1 = untreated enzyme, 0 = substrate-free blank. activation factor at 20 µM. actives 0.34% (n = 190,000). AID 1216;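 active = activation factor of 2 or more at 20 µM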
#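 test system = human PMI in coupled enzyme assay | medium = HEPES-buffered pH 7.4 with magnesium and detergent | also added = 1.0 mM mannose-6-phosphate substrate with 0.22 mM NADP+ | compound = 20 µM single dose | times = 20 min incubation at room temperature | measured by = resorufin fluorescence (Ex 544/Em 590 nm) from resazurin via diaphorase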
# * hit, by the source's call; . = not tested or not shown.
SMILES,Lmaj promast,PMI activator,Diaph act CS,WT yeast gro inh,PMI act satM6P
COc1ccc(C(=O)N2CCNC(=O)C2CC(=O)Nc2ccc(C)cc2)cc1 (centres undefined),100*,0.9,0.9,1,0.9
O=C(Cn1cnc2ccc(Cl)cc2c1=O)c1cccs1,-5,1,1.1,-7,1.1
O=C(Nc1cccc(C(F)(F)F)c1)c1cccnc1N1CCN(c2ccccc2)CC1,16,1,0.8,21,1.1
COC(=O)c1ccc(CN2CCN(CCC(C)C)C(CCO)C2)cc1 (centres undefined),62*,1,1,13,1
Cc1c(Cl)cccc1NC(=O)c1nc(C)n(-c2cc(OC(C)C)c(Cl)cc2Cl)n1,19,0.9,0.9,75*,0.9
CC(OC(=O)CCc1nc2ccccc2c(=O)[nH]1)C(=O)c1ccc(Br)cc1 (centres undefined),-3,1,0.9,-15,1
CCO[C@H]1OC(C(=O)N2CCOCC2)=C[C@@H](c2ccc(Br)cc2)[C@@H]1CCCO,-4,0.8,0.9,5,0.9
C/C(=N\NC(=O)COc1ccc(C(C)(C)C)cc1)c1ccc(-n2ccnc2)cc1,52*,0.8,0.9,71*,0.8
Cc1ccc(C)c(-c2[nH]ncc2CN2CCCC(CO)(Cc3ccccc3C)C2)c1 (centres undefined),73*,1,1,9,1.1
O=S(=O)(/N=C(/Nc1ccccn1)c1ccc(Cl)cc1)c1ccc(Cl)cc1,-3,0.9,0.9,-19,0.9
CCC(c1nnnn1CCc1ccccc1)N(Cc1ccco1)Cc1cc2cc(C)cc(C)c2[nH]c1=O (centres undefined),90*,0.9,0.7,17,1.1
Cn1cc(S(=O)(=O)c2ccccc2)n(C)c1=O,5,1,0.8,2,1
CCOC(=O)c1c(-c2ccccc2)csc1NC(=S)NC,62*,0.7,0.8,-2,0.9
COc1ccc(NC(=S)Nc2ccc3snnc3c2)cc1,54*,0.8,0.8,-2,0.5
CCN(CC)CC#CCC(OC)(c1ccccc1)c1ccccc1,55*,1,1,28,1.1
Nc1nc(CSc2ccc(Cl)cc2)nc(N2CCCCC2)n1,23,0.8,0.7,74*,0.9
O=C(C1CCCN(Cc2ccncc2)C1)N1CCc2ccccc2C1 (centres undefined),91*,0.8,0.7,-10,0.8
C=CCSC1=N/C(=C\c2ccc(C(=O)O)cc2)C(=O)S1,-4,0.8,0.9,17,0.8
CC1=C(C(=O)OCC(C)C)C2(O)C(=O)c3ccccc3C2(O)N1 (centres undefined),-8,1,0.9,-11,1
COc1ccc(C(C)=O)cc1COc1ccc(-n2cnnn2)cc1,2,0.9,1,2,1
COCCn1nnnc1C(CC(C)C)N1CCN(c2nc3ccccc3s2)CC1 (centres undefined),46,0.9,0.8,19,0.9
CCNc1ccc(Br)cc(C(=O)/C=C/c2ccccc2Cl)c1=O,99*,.,.,.,.
CCC(c1nnnn1C1CCCC1)N1CCN(Cc2ccccc2)CC1 (centres undefined),81*,1.2,0.9,-9,1.3
COc1ccc(/C=C/C(=O)N2CCN(c3ccccn3)CC2)c2ccccc12,-3,0.9,0.8,62*,0.9
CCCOc1ccc(N2C(=O)CC(N(CCc3ccccc3)C(=O)c3ccccc3)C2=O)cc1 (centres undefined),18,1.1,1,4,1.1
SMILES,Lmaj promast,PMI activator,Diaph act CS,WT yeast gro inh,PMI act satM6P
Cc1c(CN2CCC(CO)(CC3CCCCO3)CC2)cnn1C (centres undefined),-7,0.9,0.9,-9,0.9
CC(C)COc1ccc(C(=O)OCCN2CCOCC2)cc1,-1,1,0.9,-6,1.1
c1ccc2oc(-c3ccc(Nc4nc(N5CCCCC5)nc(N5CCOCC5)n4)cc3)nc2c1,74*,0.8,0.7,13,0.8
COc1ccc(N2CCN(C(CNC(=O)c3ccc4c(c3)OCO4)c3cccnc3)CC2)cc1 (centres undefined),90*,1,0.9,20,0.9
CC1(C)CC(=O)C2=C(C1)N(c1ccc(F)cc1)C(=O)C2(O)C(F)(F)F (centres undefined),-7,1.1,1.1,84*,1.1
COc1ccc(-c2csc(NC(=O)COC(=O)C3=COCCO3)n2)cc1,5,1.1,1,5,1.1
COc1ccc(CNc2ncccn2)cc1OC,-8,1.1,1.1,2,1
CCn1c2ccccc2c2cc(NC(=O)CSc3nnc(-c4cccc(Cl)c4)o3)ccc21,89*,0.9,0.9,13,0.9
CS(=O)(=O)N1N=C(c2ccco2)CC1c1ccc(Cl)cc1Cl (centres undefined),3,1,0.9,17,1
CCOC(=O)N1CCN(C(=O)c2ccc(C)c(S(=O)(=O)Nc3cccc(C)c3C)c2)CC1,98*,0.9,1,-11,1
C(=N\c1nc2ccccc2n1CCN1CCCCC1)/c1cccs1,53*,0.9,0.9,-2,0.9
CCc1nc(C)cn1S(=O)(=O)c1cc(C)c(OC)c(C)c1C,93*,0.9,0.8,4,0.9
CC(C)[C@H](NC(=O)c1ccccc1)C(=O)OCC(=O)c1ccccc1F,5,1,1,-8,1
CCOC(=O)C(Sc1ncnc2c1sc1nc(N3CCOCC3)c3c(c12)CCCC3)c1ccccc1 (centres undefined),4,1,0.8,-4,1.3
CC(C)(C)NC(=O)COC(=O)CNC(=O)c1cc(Cl)cc([N+](=O)[O-])c1,-5,0.9,0.9,19,1
O=C(NCc1ccccc1)Nc1cccn(Cc2cccc(F)c2)c1=O,41,0.9,0.9,-12,1
Cc1ccc(C(=O)NCC(=O)OC(C)C(=O)Nc2ccc(N(C)C)cc2)cc1C (centres undefined),-3,0.9,0.9,-18,0.9
CCn1cc(C(=O)OCC(=O)OC2CC(C)CCC2C(C)C)c(=O)c2ccc(C)nc21 (centres undefined),79*,0.8,0.8,70*,0.8
C=CC(=O)NC(C)(C)CCN1CCOCC1,-4,0.9,0.9,-14,1
Cc1ccc(/C=N/Nc2nncc(-c3ccccc3)n2)o1,9,1,0.9,6,0.9
CN(Cc1ccccc1)C(=O)c1oc(=O)c2ccccc2c1-c1ccccc1,55*,0.9,0.8,29,0.9
COc1ccc(/C=C2/SC(=O)N(CCNC(=O)C3CCCN3C(=O)c3cccs3)C2=O)cc1 (centres undefined),76*,0.9,0.9,1,0.9
N=c1sccn1CC(=O)Nc1ccccc1Sc1ccccc1,13,1,1,8,1
CC(C)N1CCC(N2CCN(C3CCCCC3)CC2CCO)CC1 (centres undefined),-6,1,1.1,24,1
COc1cc2[nH]c(=O)n(CCC(=O)N3CC=C(c4ccccc4)CC3)c(=O)c2cc1OC,-5,0.9,0.8,30,0.9
COc1ccc(C(=O)Oc2cccc3cccnc23)cc1[N+](=O)[O-],93*,0.8,0.7,17,0.5
O=C(COC(=O)c1cc(C(F)(F)F)cc(C(F)(F)F)c1)NCc1ccc(Cl)cc1,50*,1.1,0.9,-5,1
CN(C)CCOc1cccc(Cl)c1,-6,1.1,0.9,-7,1.1
CCNc1sc(S(C)(=O)=O)nc1S(=O)(=O)c1ccc(Cl)cc1,1,1.2,0.9,2,1.1
CCC(=O)N1CCN(c2ccc(NC(=S)NC(=O)c3ccc(OC)c([N+](=O)[O-])c3)cc2)CC1,53*,0.9,0.6,1,1
